# Test results published in PubChem BioAssay AID588687 (Southern Research Specialized Biocontainment Screening …, 2011).
# Activity calls are given as the source filed them.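 Rule for the calls: active = inhibition of 30% or more at any tested concentration; inactive = the rest.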
# Test system: M18 aspartyl aminopeptidase (Plasmodium falciparum 3D7)
# Experiment: P. falciparum M18 aminopeptidase activity inhibition – biochemical, QFRET fluorogenic substrate, counter-screen for PfM1 aminopeptidase inhibitor project, dose response (AID 588687)
# Details: recombinant PfM18AAP, H-Glu-NHMec fluorogenic cleavage; series mostly up to 100 µM
# Method in brief: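 Assay system – recombinant P. falciparum PFM18AAP enzyme · Medium – pH 7.5 Tris-HCl plus 2 mM CoCl2 · Also added – 0.1 mM H-Glu-NHMec substrate · Schedule – enzyme reaction with compounds 90 min at room temperature · Measured by – fluorescence of released leaving group, excitation 370 nm, emission 460 nm · Read-out – % inhibition of enzyme activity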
row,Compound,outcome
1,CC[C@H](C)[C@H](NC(=O)c1ccc([N+](=O)[O-])cc1)C(=O)NCc1ccc(C(F)(F)F)cc1,inactive
2,CC[C@H](C)[C@H](NC(=O)c1ccc([N+](=O)[O-])cc1)C(=O)NCc1ccc(F)cc1,inactive
3,O=C(NCc1ccc2c(c1)OCO2)C1CCN(S(=O)(=O)c2ccc(-c3ccc(F)cc3)s2)CC1,inactive
4,CC(C)(C)c1ccc(-c2ccc(S(=O)(=O)N3CCC(C(=O)NCc4ccc5c(c4)OCO5)CC3)s2)cc1,inactive
5,CC[C@H](C)[C@H](NC(=O)c1ccc(C(C)(C)C)cc1)C(=O)NCc1ccc(C(F)(F)F)cc1,inactive
6,O=C(NCc1ccc2c(c1)OCO2)C1CCN(S(=O)(=O)c2ccc(-c3cncc4ccccc34)s2)CC1,inactive
7,CC[C@H](C)[C@H](NS(=O)(=O)c1ccc(Br)s1)C(=O)O,inactive
8,CC(=O)Nc1cccc(-c2ccc(S(=O)(=O)N3CCC(C(=O)NCc4ccc5c(c4)OCO5)CC3)s2)c1,inactive
9,CC[C@H](C)[C@H](NS(=O)(=O)c1cccs1)C(=O)NCc1ccc(F)cc1,inactive
10,CC[C@H](C)[C@H](NS(=O)(=O)c1ccc(Br)s1)C(=O)NCc1ccc(F)cc1,inactive
11,CC[C@H](C)[C@H](NC(=O)c1ccc([N+](=O)[O-])cc1)C(=O)NCc1ccccc1,inactive
12,COc1ccc(-c2ccc(S(=O)(=O)N3CCC(C(=O)NCc4ccc5c(c4)OCO5)CC3)s2)cc1,inactive
13,O=C(NCc1ccc2c(c1)OCO2)C1CCN(S(=O)(=O)c2ccc(-c3cccc(F)c3)s2)CC1,inactive
14,COc1cccc(-c2ccc(S(=O)(=O)N3CCC(C(=O)NCc4ccc5c(c4)OCO5)CC3)s2)c1,inactive
15,CC[C@H](C)[C@H](NS(=O)(=O)c1ccc(Br)s1)C(=O)NCc1ccc(C(F)(F)F)cc1,inactive
16,CN(C)c1ccc(CNC(=O)C2CCN(S(=O)(=O)c3ccc(Br)s3)CC2)cc1,inactive
17,O=C(NCc1ccc2c(c1)OCO2)C1CCN(S(=O)(=O)c2ccc(-c3ccccc3)s2)CC1,inactive
